Only some compounds are listed: those with a hit (about 2.4% of all), similar ones and a draw of the others.
Ecoli rRNA inh – inhibitors of bacterial rRNA selective over humanized ribosomes | E. coli WT GFP vs humanized-ribosome RFP mutants, fluorescence, 24 h; stronger effect = lower value; DMSO median 0, no signal -100 | GFP signal change (wild-type ribosome), % (concentration not given with the values) | actives 1.6% (n = 350,000) | AID 720706;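 active = significant combined selectivity score with lowered wild-type GFP, culture density cut under 30%, mutant RFP and density less affected; inactive = any of these conditions unmet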
LGR2 antag – inhibitors of bursicon-induced Drosophila LGR2 receptor cAMP signaling. HEK293 LGR2, CRE-luciferase, bursicon-stimulated, 4 h. actives 0.35% (n = 380,000). AID 720647. inhibition, % at 9.99 µM;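 active = drop in luminescence signal, shown as inhibition above about 50% in the replicate tests, limit read from the data, passing the limit was not always enough; inconclusive = probably only some replicates passing the limit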;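 note: agonist challenge used bursicon conditioned medium at about half maximal strength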
E-selectin induc – E-selectin induction on HUVECs. P16581. activation, % at 7.58 µM. HUVEC E-selectin immunofluorescence imaging; normalized: neutral wells 0, TNF-alpha wells 100. actives 0.37% (n = 260,000). AID 686992;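 active = mean E-selectin-positive cell signal at least 10% of the positive control, reached in at least 60% of replicates, without over 20% cell loss; inconclusive = no rule given, readout overlaps actives, possibly toxicity-flagged; inactive = the rest, including those meeting only one limit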
Target sequence (P16581 whole entry, looked up): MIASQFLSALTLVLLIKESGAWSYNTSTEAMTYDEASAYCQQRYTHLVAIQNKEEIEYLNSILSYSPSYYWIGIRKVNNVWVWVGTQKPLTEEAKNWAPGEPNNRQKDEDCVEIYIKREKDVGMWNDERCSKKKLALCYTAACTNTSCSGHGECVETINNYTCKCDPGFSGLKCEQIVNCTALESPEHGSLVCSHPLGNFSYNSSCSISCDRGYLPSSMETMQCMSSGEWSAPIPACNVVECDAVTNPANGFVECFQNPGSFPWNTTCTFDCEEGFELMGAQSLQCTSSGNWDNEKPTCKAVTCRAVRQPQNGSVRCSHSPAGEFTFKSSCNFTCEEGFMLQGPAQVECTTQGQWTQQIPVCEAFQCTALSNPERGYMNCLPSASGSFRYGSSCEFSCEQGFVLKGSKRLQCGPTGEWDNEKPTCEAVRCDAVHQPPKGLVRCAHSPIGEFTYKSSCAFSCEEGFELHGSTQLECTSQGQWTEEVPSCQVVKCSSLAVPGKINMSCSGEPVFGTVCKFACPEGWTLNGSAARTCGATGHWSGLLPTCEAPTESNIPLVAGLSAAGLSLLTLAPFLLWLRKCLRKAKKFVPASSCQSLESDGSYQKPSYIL
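Test system – human umbilical vein endothelial cells (HUVEC), E-selectin induction · Input – 3,000 HUVEC seeded per well · Buffer or medium – EGM-2, gelatin · Compound dosing – single-point compound dose · Detection – immunofluorescence imaging · Measure – percent E-selectin-positive cells · Controls – TNF-alpha high, DMSO low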
EWS-Fli inh – blocks EWS/Fli oncoprotein-driven transcription | A673 NR0B1-luciferase reporter, viability-normalised | inhibition, % at 12.6 µM | AID 651661 | actives 0.67% (n = 350,000);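 active = mean inhibition of at least 50% after viability correction, with every replicate also passing that limit; inconclusive = mean reaches 50% but only one of two replicates passes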;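 note: firefly luciferase signal divided by Alamar Blue viability fluorescence both relative to DMSO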
AID977621 – wild-type E. coli growth inhibition versus H69 humanized strain – H69 mutant RFP, wild-type GFP, cherry-pick, dose response; 1,900 tested, under 10 active; shares compounds with Ecoli rRNA inh; activity change, negative = inhibition at 50 µM; AID 977621; fluorescence, 24 h;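 active = Wild-type ribosome reporter drop at least double the humanized mutant ribosome reporter drop, growth loss under a set limit; inconclusive = no clear call, values can overlap the other calls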;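 note: wild-type GFP and H69 mutant RFP strains grown together 50/50 in each well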
AID977628 – E. coli growth inhibition, wild-type GFP versus h24 humanized RFP strain, dose response, h24 mutant RFP vs wild-type GFP, cherry-pick. shares compounds with Ecoli rRNA inh. E. coli WT GFP strain growth, fluorescence, 24 h. activity change, negative = inhibition at 50 µM. 1,900 tested, under 10 active. AID 977628;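 active = compound lowering the normal-ribosome reporter at least twice as much as the humanized-ribosome reporter, growth loss under a set limit; inconclusive = no clear call, values can overlap the other calls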;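 note: wild-type GFP and h24 humanized RFP strains co-cultured 1 to 1 per well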
Each line names hits and unclear results; the compound was inactive in the other large screens (follow-up assays come after a bar, where shown).

CCOC(=O)c1c(C)[nH]c(C)c1S(=O)(=O)NCCN1CCN(c2ccccc2F)CC1	Ecoli rRNA inh -16.5 (no result: E-selectin induc, EWS-Fli inh) | AID977621 inactive | AID977628 inactive
COc1ccc(Nc2nc(N)c([N+](=O)[O-])c(N3CCCC3)n2)cc1	Ecoli rRNA inh -21 | AID977621 inactive | AID977628 inactive
Cc1nc(SCC(=O)Nc2ccc3c(c2)OCCO3)nc(C)c1C	Ecoli rRNA inh -18.0 | AID977621 inactive
CC1(C(=O)NS(=O)(=O)c2ccc(Cl)s2)CCN1C(=O)C1(c2ccc(Cl)cc2)CCC1 (stereo not given)	none
Cc1nc(N2CCC(C)CC2)c(C#N)c(C)c1[N+](=O)[O-]	Ecoli rRNA inh -24.6 | AID977621 inactive | AID977628 inactive
CN(C)CC(=O)N1CC[C@@H]2[C@H]1c1cc(Br)ccc1N(C)[C@@H]2CO	none
Cc1ccc(CSCC(=O)Nc2ccccc2F)cc1	Ecoli rRNA inh -23 | AID977621 inactive | AID977628 inconclusive
C[C@@H]1CN([C@@H](C)CO)C(=O)c2cc(NC(=O)Nc3ccc(C(F)(F)F)cc3)ccc2O[C@@H](C)CCCCO[C@H]1CN(C)CC1CCCCC1	none (no result: LGR2 antag, E-selectin induc)
CO[C@H]1CN(C)C(=O)c2ccc(NC(C)=O)cc2OC[C@H](C)N(C(=O)CC2CC2)C[C@@H]1C	none (no result: EWS-Fli inh)
CC(C)NC(=O)N(C)C[C@H]1Oc2ccc(NC(=O)CCC(F)(F)F)cc2C(=O)N([C@@H](C)CO)C[C@H]1C	none
CC1Cc2ccccc2N1C(=O)COC(=O)c1ccc(O)cc1 (stereo not given)	none
CCCn1c(NCc2ccc3c(c2)OCO3)nc2ccccc21	Ecoli rRNA inh -22 (no result: E-selectin induc) | AID977628 inconclusive
COc1cccc(NC(=O)COC(=O)Cc2ccc(Cl)cc2)c1	Ecoli rRNA inh -36.0 | AID977621 inactive
COc1ccc(-c2cc(C(=O)N3CCc4ccccc4C3)no2)cc1	Ecoli rRNA inh -26.2 | AID977621 inactive
Cc1sc(NC(=O)c2ccccc2)c(C(c2ccc(Cl)cc2)N2CCN(CCO)CC2)c1C (stereo not given)	none (no result: LGR2 antag)
C[C@H]1CN([C@@H](C)CO)C(=O)Cc2cc(NC(=O)C3CC3)ccc2O[C@@H]1CN(C)Cc1ccc2c(c1)OCO2	none
C[C@@H]1CCCCO[C@@H](CN(C)C(=O)C2CCCCC2)[C@@H](C)CN([C@@H](C)CO)C(=O)c2cc(NC(=O)CCCN(C)C)ccc2O1	none
COc1ccc(OC)c(/C=N/NC(=O)c2[nH]ncc2Br)c1	none (no result: E-selectin induc)
C[C@@H]1CN([C@H](C)CO)C(=O)c2cc(-c3cncnc3)cnc2O[C@@H]1CN(C)C(=O)CN1CCOCC1	none
Cc1cccc(-n2cnc3cc([N+](=O)[O-])ccc32)c1	Ecoli rRNA inh -16.1 (no result: EWS-Fli inh) | AID977621 inactive | AID977628 inactive
CCC(C(=O)Nc1ccsc1C(=O)OC)c1ccccc1 (stereo not given)	Ecoli rRNA inh -29 | AID977621 inactive | AID977628 inactive
OCCN1CCN(c2nc(-c3ccccc3)c3cc(Br)ccc3n2)CC1	none
CCOc1ccccc1C(=O)NCC(=O)OCCOc1cccc(Cl)c1	Ecoli rRNA inh -33 | AID977621 inactive | AID977628 inactive
CN(C)C(CNC(=O)c1ccc([N+](=O)[O-])cc1Cl)c1ccco1 (stereo not given)	none (no result: E-selectin induc)
CCn1c2ccccc2c2cc(/C=N/NC(=O)c3ccc(O)cc3)ccc21	none (no result: E-selectin induc)
O=S(=O)(c1cnc(Cl)c(Cl)c1)N1CCCc2ccccc21	Ecoli rRNA inh -25.1 (no result: E-selectin induc) | AID977621 inactive | AID977628 inactive
O=C1c2ccccc2C(=O)N1CCc1c[nH]c2ccccc12	Ecoli rRNA inh -21 | AID977621 inactive
C[C@H](CO)N1C[C@H](C)[C@H](CN(C)Cc2ccc(C(=O)Nc3ccccc3N)cc2)Oc2c(NS(=O)(=O)c3ccccc3)cccc2C1=O	none
O=C1c2ccccc2CSc2c(O)cccc21	Ecoli rRNA inh -31 (no result: E-selectin induc) | AID977621 inactive | AID977628 inactive
C[C@@H]1CCCCO[C@@H](CN(C)C(=O)c2ccccc2)[C@H](C)CN([C@@H](C)CO)C(=O)c2cc(N(C)C)ccc2O1	none
CC1(C(=O)NS(=O)(=O)c2cccc(Cl)c2)CCN1C(=O)C1(c2ccc(Cl)cc2)CCC1 (stereo not given)	Ecoli rRNA inh -16 | AID977621 inactive
